This passage reports cytotoxicity results from ChEMBL document CHEMBL4513216, “Probing the Open Global Health Chemical Diversity Library for Multistage-Active Starting Points for Next-Generation Antimalarials” (ACS Infect Dis, 2020).

The data set in a line: Toxicity liver stage against HepG2, at 10uM. It counts as cell-based. Further details: test concentration 10 uM, cell line HepG2-A16-CD81EGFP. The conditions noted are these: human, HepG2-A16-CD81EGFP cells; read-out: INHIBITION
In outline:
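Uninfected HepG2-A16-CD81EGFP cells, 3 × 10^3 per well, 1536-well, plated on prespotted compound at 10 μM final, parasite-free screening media added to match infected plates; puromycin 10 μM positive, DMSO 0.5% negative; run in parallel with 48 h PbLuc assay at 37 °C, 5% CO2; viability by CellTiter-Glo luminescence, normalized to controls.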
On to `Cc1cc(C(=O)NCCC2CCN(C)CC2)ccc1N(C)S(C)(=O)=O`, for which the cytotoxicity at 10 µM was 5.82%.
Consider `OCCn1nccc1C1CCN(Cc2nc(C3CC3)no2)CC1`, for which the cytotoxicity at 10 µM was -11.7%.
With `Cc1cc(N2CCCCCC2)n2nc(C)c(C)c2n1` the figure was -6.23%; with `Cc1cc(C)nc(N2CCC(CNC(=O)c3ccccn3)CC2)n1`, -18.9%; with `Cc1csc(C(=O)N2CCC(S(C)(=O)=O)CC2)c1`, 2.7%.
Turning to `CN1CCCC1CNC(=O)CCCOc1cccc(F)c1` (stereo not given), the cytotoxicity at 10 µM was -9.54%.
The result for `O=C(COCC1CCCCO1)N1CCN(Cc2ccccc2F)C(=O)C1` (stereo not given) reads 3.15%; that for `COc1nc2c(cc1C(=O)NC(C)Cc1cc(C)n[nH]1)CCC2` (stereo not given), -137%; that for `Cc1ncsc1C(=O)NCCCN1CCCCCC1=O`, -3.51%.
As for `Cc1nc(C)n(CC2CCCN2CC(=O)Nc2ccnn2C(C)C)n1` (stereo not given), the cytotoxicity at 10 µM was -14%.
Turning to `Cc1cnc(N2CCN(C(C)C(N)=O)CC2)nc1` (stereo not given), the cytotoxicity at 10 µM stood at 0.399%.
The result for `CC(=O)N1CCN(C(C)c2nnc(CC(C)C)o2)CC1` (stereo not given) reads 6.88%; that for `Cn1cc(S(=O)(=O)NCc2ccc(F)cc2)cn1`, 1.25%; that for `Cc1cc(-c2nc(-c3c(C)ncc4c3CCNC4)no2)nc(C)n1`, 4.43%.
For the compound `Cn1cc(N2CC3(COCCN(Cc4ccccn4)C3)OCC2=O)cn1` (stereo not given), the cytotoxicity at 10 µM was -79.1%.
Consider `O=C(NCc1ccco1)N1CCN(Cc2ccc3c(c2)CCO3)CC1`, for which the cytotoxicity at 10 µM was -2.83%.
In the case of `CCCn1nc(C)c(CNC(=O)C2COc3ccc(OC)cc3C2)c1C` (stereo not given), the cytotoxicity at 10 µM is -7.79%.
Take `COc1ncccc1CNC(=O)c1cccc(C)n1`: the cytotoxicity at 10 µM is -1.58%.
Turning to `CCCC(O)CN1CCC(=O)N(CCOC)Cc2cc3c(cc21)OCO3` (stereo not given), the cytotoxicity at 10 µM stood at 6.91%.
Turning to `O=C(c1ccc[nH]1)N1CCC2(CCCN2Cc2cccnc2)CC1`, the cytotoxicity at 10 µM came out at 6.89%.
Take `O=C(Cc1ccc2c(c1)OCCO2)NCc1ccc(-n2cncn2)nc1`: the cytotoxicity at 10 µM was -20.5%.
Consider `Cc1cc(C)n(CC(=O)NC(Cc2ccsc2)c2ccccn2)c(=O)n1` (stereo not given), for which the cytotoxicity at 10 µM is -1.91%.
In the case of `Cc1nn(C)c(N(C)C)c1CNC(C)COc1ccc(F)cc1F` (stereo not given), the cytotoxicity at 10 µM was -9.78%.
In the case of `CC(C)CN1C(=O)CO[C@@H]2CNC[C@H]21`, the cytotoxicity at 10 µM was -110%.
With `O=C(c1cn(CCN2CCCCC2)nn1)N1CCSCC1` the figure was 2.34%; with `COc1cccc2c1OCC(C(=O)NCc1c(C)noc1C)C2` (stereo not given), -15.5%.
The result for `O=C(CCOc1cccc(F)c1)N1CCCC(n2cccn2)C1` (stereo not given) reads -14.7%; that for `CN(C(=O)Cc1c[nH]c2ccccc12)C1CCN(c2ccccn2)CC1`, 9.36%; that for `Cc1nnsc1C(=O)N1CC[C@H](c2ccccc2)[C@@H]2[C@H]1CCCCN2C`, -17.6%.
The result for `CCC(CC)NCC(c1ccccn1)N1CCOCC1` (stereo not given) reads -44.8%; that for `CC(C)Cn1cc2nc(N3CCCC3)[nH]cc-2c1=O`, 9.6%; that for `Cc1ccc(CN2CC[C@H]3O[C@@H](C(=O)N4CCCO4)CC[C@H]32)s1`, -3.29%.
With `CC(C)NC(=O)[C@H]1C[C@H]2NCCO[C@@H]2C1`, the cytotoxicity at 10 µM was -134%.
Regarding `CS(=O)(=O)N[C@@H]1CN(Cc2ccc3ccccc3c2)C[C@H]1O`, the cytotoxicity at 10 µM was -2.92%.
Turning to `COCC(=O)N1CCCN(c2ncnc3c2CCNCC3)CC1`, the cytotoxicity at 10 µM worked out at 8.93%.
For the compound `COc1ccc(NC(=O)c2ccccc2NCc2ncnn2C)cc1`, the cytotoxicity at 10 µM is 2.06%.
With `COCC(=O)N1CCCC(C(=O)NCc2cc(CC(C)C)on2)C1` (stereo not given) the figure was 10.6%; with `Cc1nc(C)n(CC2CCCN(CCC(=O)NC3CCCCC3)C2)n1` (stereo not given), -3.39%.
Regarding `Cc1nn(C)c(C)c1C1COCCN1C(=O)NC1CC1` (stereo not given), the cytotoxicity at 10 µM amounted to 3.21%.
For `O=C(Nc1ccccc1)N1CCn2c(nnc2C2CCCN2)C1` (stereo not given), the cytotoxicity at 10 µM was found to be 2.91%.
As to `CN(C)Cc1nc(C(C)(C)NC(=O)c2cccc3ccccc23)no1`, the cytotoxicity at 10 µM is -1.8%.
As to `CCC(C)N(C)CCNC(=O)c1ccccc1OCCOC` (stereo not given), the cytotoxicity at 10 µM worked out at 0.386%.
As to `CC(NC(=O)NCc1cccs1)c1ccc2c(c1)CCC(=O)N2` (stereo not given), the cytotoxicity at 10 µM is 5.41%.
On to `CCOc1ncccc1NC(=O)N1CCN(c2ccc(O)cc2)CC1`, for which the cytotoxicity at 10 µM was -9.92%.
For the compound `O=C(NS(=O)(=O)c1c(Cl)cccc1Cl)c1cccc2c1OCCO2`, the cytotoxicity at 10 µM turned out to be 0.582%.
As to `CCOCc1nc2c(c(NCCNC(C)=O)n1)CCN(C(C)=O)CC2`, the cytotoxicity at 10 µM was 9.93%.
On to `Cc1cc2[nH]c(=O)oc2cc1S(=O)(=O)N1CCC(N2CCCC2=O)CC1`, for which the cytotoxicity at 10 µM came to 1.54%.
On to `CC(C)c1cc(N(C)Cc2noc(C3CCCC3)n2)n2nccc2n1`, for which the cytotoxicity at 10 µM is -0.0395%.
Take `Cc1nc(C)n(C2CCCN(C(=O)c3csc(CC(C)C)n3)C2)n1` (stereo not given): the cytotoxicity at 10 µM is -17.3%.
On to `CCn1c(Nc2ccccc2OC)nc2c(C)nn(C)c2c1=O`, for which the cytotoxicity at 10 µM came to 15.8%.
With `O=S(=O)(NCC1CCN(c2cnccn2)CC1)c1cccs1`, the cytotoxicity at 10 µM was 6.28%.
As for `CCS(=O)(=O)N(C)C1CCN(c2cccc(F)c2C(C)=O)CC1`, the cytotoxicity at 10 µM is 9.61%.
`O=C(Nc1ccccc1-c1ccccc1)N1C[C@@H]2CNC[C@]2(C(=O)O)C1`: the cytotoxicity at 10 µM is -40.5%.
With `Fc1cnccc1CN1CCCC2(CCN(c3ncccn3)CC2)C1` the figure was -112%; with `CCSc1nnc([C@@H](N)CC(C)C)o1`, -2.39%; with `CCOCCn1nc(C)cc1C(=O)N1CCOCC(CO)C1` (stereo not given), -20%.
Turning to `Cn1ccnc1CN1C(=O)CO[C@H]2CN(CCCc3ccccc3)C[C@H]21`, the cytotoxicity at 10 µM turned out to be 4.22%.
For `Cc1ccc(N2Cc3c(CN(C)C)nn(C)c3C2)nn1`, the cytotoxicity at 10 µM is 2.47%.
`CN(C)CCN(Cc1ccc(Cl)cc1)C(=O)c1cc[nH]n1`: the cytotoxicity at 10 µM is 5.65%.
On to `CCC(NC(=O)c1cccc2[nH]ccc12)C(=O)N1CCOCC1` (stereo not given), for which the cytotoxicity at 10 µM is -4.1%.
Consider `O=C(Nc1ccccc1)N1C[C@@H]2OCCN(C(=O)c3ccco3)[C@@H]2C1`, for which the cytotoxicity at 10 µM was -150%.
On to `Cc1nc(CN2CCN(c3ccc4nncn4n3)C(C)C2)oc1C` (stereo not given), for which the cytotoxicity at 10 µM is -2.91%.
With `O=C(CCNS(=O)(=O)c1ccccc1)NCc1ccoc1` the figure was -0.886%; with `Cn1cnc2c1CCN(CCCOc1ccc(S(C)(=O)=O)cc1)C2`, 4.94%.
On to `CC(=O)Nc1cc(C2CC2)nn1-c1nc(C)c(C)c(=O)[nH]1`, for which the cytotoxicity at 10 µM is -1.39%.
Turning to `O=C(c1ccccn1)N1C[C@@H](OCc2cccnc2)[C@H]2OCCC[C@@H]21`, the cytotoxicity at 10 µM was -0.187%.
For `CCc1nc(NC2CCN(CC(=O)NC3CC3)CC2)c2cnn(C)c2n1`, the cytotoxicity at 10 µM was found to be 4.99%.
With `COCC(=O)N(CCC(=O)OC)CC1CCCO1` (stereo not given) the figure was 1.74%.
In the case of `CN(CC(=O)Nc1cc(C(C)(C)C)n[nH]1)S(C)(=O)=O`, the cytotoxicity at 10 µM came to 5.15%.
For `COCCN(C)Cc1ccc(OC)c(OC(F)F)c1`, the cytotoxicity at 10 µM is -5.5%.
Turning to `O=C(Cc1cccnc1)N1CCC2(CC1)CCN(C1CCOC1)C2` (stereo not given), the cytotoxicity at 10 µM was -2.52%.
The result for `O=C(NC1CC1)[C@H]1C[C@H]2OCC[C@H]2N(Cc2cccc3ccccc23)C1` reads 2.64%.
Regarding `CC(NC(=O)CSCC#N)c1cccc(NC(=O)c2ccccc2)c1` (stereo not given), the cytotoxicity at 10 µM was -1.79%.
In the case of `O=C(c1cc2c([nH]c1=O)CCC2)N1CCCC1c1cccnc1` (stereo not given), the cytotoxicity at 10 µM was -5.79%.
Turning to `CC(=O)N1N=C(c2ccco2)OC1C(=O)N(C)CCc1ccccc1` (stereo not given), the cytotoxicity at 10 µM is -0.0253%.
With `CN(C)CC1CN(Cc2ccsc2)Cc2nccn2C1` (stereo not given), the cytotoxicity at 10 µM turned out to be 1.72%.
As to `CN1CCC(N(Cc2ccncc2)C(=O)COCC2CCCCO2)CC1` (stereo not given), the cytotoxicity at 10 µM is -150%.
Turning to `CC(=O)N1CCCC(c2nc(-c3ccccc3)c[nH]2)C1` (stereo not given), the cytotoxicity at 10 µM came to 6.48%.
For `CN(C)c1ccc(C2CC(=O)Nc3c2cnn3Cc2ccco2)cc1` (stereo not given), the cytotoxicity at 10 µM was -3.08%.
Consider `CNS(=O)(=O)c1cc(C(=O)NC2COc3ccccc32)cc(C)c1C` (stereo not given), for which the cytotoxicity at 10 µM is -1.51%.
Take `COc1ccc(C(=O)N2CCN(C(=O)c3csc(C(C)C)n3)CC2)cc1`: the cytotoxicity at 10 µM was -10.4%.
On to `CCC[C@@H]1CN(Cc2ccc(N(C)C)nc2)C[C@H]1N(C)C`, for which the cytotoxicity at 10 µM is -15.1%.
On to `COc1nc(C)cc(C)c1CNC(=O)N(C)Cc1cnn(C)c1`, for which the cytotoxicity at 10 µM was -4.64%.
With `CS(=O)(=O)NCc1cc(-c2cc(F)cc(F)c2)nc(N2CCCC2)n1` the figure was -1.53%; with `Cc1c(C(=O)N(C)CC(F)(F)F)nnn1-c1ccc(F)cc1`, 7.92%.
For the compound `Cc1ccc(CN2CC[C@H]3[C@H]2CCN3S(C)(=O)=O)s1`, the cytotoxicity at 10 µM was determined as 2.38%.
`Cc1cnc(N2C[C@@H]3[C@@H](C(=O)NCC(C)C)CCS(=O)(=O)[C@@H]3C2)nc1`: the cytotoxicity at 10 µM is -155%.
With `CCn1cc(C(=O)N2CCCC(c3[nH]ncc3S(C)(=O)=O)C2)cn1` (stereo not given), the cytotoxicity at 10 µM stood at 8.42%.
With `Cc1ccc(CN(C)CC(=O)NC2(C)CCS(=O)(=O)C2)cc1` (stereo not given) the figure was 5.05%; with `Cc1nc(CN2C[C@@H]3CN(C(=O)c4ccoc4C)C[C@@H]3C2=O)cs1`, -76.8%; with `COc1ncccc1C(=O)NCCn1cnc(C)cc1=O`, -0.37%.
`COCC1CCN(C(=O)c2cccc(S(=O)(=O)NC3CCCC3)c2)C1` (stereo not given): the cytotoxicity at 10 µM came out at 10.8%.
With `O=C(c1ccco1)N1CCN2C[C@H](OCc3cccnc3)C[C@H]2C1` the figure was -77%; with `Cc1ccc(CN(CCN(C)C)C(=O)Nc2cc(C(N)=O)ccc2C)s1`, 13.1%.
For `O=C(Cc1ccccc1)NCCNS(=O)(=O)C1CCCCC1`, the cytotoxicity at 10 µM was -1.95%.
